# Assay outcomes from PubChem BioAssay.
# Only some compounds are listed: those with a hit (about 1.9% of all), similar ones and a draw of the others.
# H9c2 TAG inh: inhibitors of triacylglycerol accumulation, primary screen, cell-based, uHTS, fluorescence, H9c2; 230,000 compounds, 0.66% hits; inhibition, % at 12.5 µM; AID 651582, 2012; H9c2 cells, Nile Red lipid (TAG) fluorescence; cells loaded with 200 µM oleic acid;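 active = pattern-corrected inhibition of lipid staining of at least 50% with the nuclear-stain viability signal not falling by more than 50%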
# CCR6 antagonist: CCR6 receptor antagonists, primary screen, cell-based, CHO-K1, luminescence, beta-arrestin, uHTS. C-C chemokine receptor type 6 (Homo sapiens), P51684. CHO-K1 CCR6 PathHunter beta-arrestin, CCL20-stimulated. inhibition, % at 20 µM. 340,000 compounds, 0.49% hits;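 active = compounds whose inhibition of the agonist-driven luminescence signal at 20 µM reaches about 50%, limit read from the data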;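 note: cells stimulated with CCL20 at 14 nM final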
# APJ ag: agonists of human apelin receptor APJ, primary screen, CHO-K1 cells, PathHunter beta-arrestin, luminescence; 0% DMSO wells, 100% apelin; P35414; activation, % at 20 µM; 330,000 compounds, 0.11% hits;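 active = activation more than six SD over the plate average, tested at 20 µM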
#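 Test system: CHO-K1 APJ beta-arrestin complementation cell line. Amount: cell density 1000 per well. Controls: DMSO negative, 10 nM Apelin-13 positive. Signal: luminescent beta-gal fragment complementation, chemiluminescent substrate. Read-out basis: agonist-driven arrestin binding to APJ. Timing: compound stimulation 90 min at 25 °C, detection 60 min.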
# CXCR6 inh: CXCR6 receptor inhibitors, primary screen, cell-based, beta-arrestin, luminescence, CHO-K1 PathHunter, 1536-well; inhibition, % at 20 µM; 360,000 compounds, 0.36% hits; C-X-C chemokine receptor type 6 (Homo sapiens), O00574; in the data active = inhibition above about 34%, passing the limit was not always enough;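 note: antagonist mode with CXCL16 agonist at 10 nM final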
# Target sequence (O00574 whole entry, looked up): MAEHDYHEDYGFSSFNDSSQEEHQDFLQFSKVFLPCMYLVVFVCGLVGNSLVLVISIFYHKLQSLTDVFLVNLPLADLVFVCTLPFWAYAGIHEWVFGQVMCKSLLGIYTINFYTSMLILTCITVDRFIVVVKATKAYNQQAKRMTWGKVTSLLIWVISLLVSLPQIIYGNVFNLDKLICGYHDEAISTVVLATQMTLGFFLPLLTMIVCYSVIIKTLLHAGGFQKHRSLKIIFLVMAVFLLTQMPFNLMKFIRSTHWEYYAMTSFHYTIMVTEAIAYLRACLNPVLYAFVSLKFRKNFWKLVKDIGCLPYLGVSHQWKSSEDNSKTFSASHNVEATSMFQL
# APJ antagonist: antagonists of human apelin receptor APJ, primary screen, CHO-K1 cells, beta-arrestin complementation, luminescence. inhibition, % at 20 µM. P35414. 330,000 compounds, 0.32% hits;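 active = inhibition above about 40% at 20 µM, limit read from the data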;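 note: cells challenged with 10 nM apelin-13 agonist together with compound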
# EBI2 block: EBI2 receptor antagonists, beta-arrestin recruitment, primary screen, cell-based, luminescence, 7a,25-OHC stimulation, uHTS; 7a,25-OHC stimulated; AID 651636, 2012; inhibition, % at 5 µM; 360,000 compounds, 0.81% hits; in the data active = inhibition above about 38%;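 note: enzyme fragment complementation signal reports receptor beta-arrestin coupling in cells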
# Hits are given with their value; - = inactive; . = no result shown.
SMILES,H9c2 TAG inh,CCR6 antagonist,APJ ag,CXCR6 inh,APJ antagonist,EBI2 block
CN1CCc2c(sc(NC(=O)c3cc(Cl)sc3Cl)c2C(N)=O)C1,-,-,-,-,-,-
Cc1cccc[n+]1CC(=O)N1c2ccccc2Sc2ccccc21,-,-,-,-,-,-
NC(=O)c1ccsc1NC(=O)COC(=O)/C=C/c1ccc([N+](=O)[O-])cc1,-,-,-,-,-,-
Cc1ccccc1-c1cc2nc(Oc3ccc4c(c3)OCO4)n(C)c(=O)c2s1,-,.,.,-,.,-
Cc1ccc(Nc2nc(-c3c(C)nc4ccccn34)cs2)cc1,.,-,-,-,-,65
O=C1C(F)=CC(COC(c2ccccc2)(c2ccccc2)c2ccccc2)OC1n1cc(F)c(=O)[nH]c1=O (centres undefined),-,99,.,67,.,-
CC(C)=CC(=O)Nc1nc2ccc([N+](=O)[O-])cc2s1,.,-,.,-,.,-
O=C(CCc1cccc(Cl)c1)N1CCCC(Nc2ccccc2)C1 (centres undefined),.,-,-,-,-,-
O=S(=O)(O)c1cc(Cl)cc(N=Nc2ccc(O)cc2O)c1O,-,-,.,-,.,-
O=[N+]([O-])/C=C/c1c(OCc2ccccc2)ccc2ccccc12,-,.,-,36,-,-
COc1ccc(Cn2c(/C=C/c3ccccc3)nc3ccccc32)cc1,.,-,-,-,-,42
O=C(CCCN1C(=O)/C(=C/c2ccccc2Cl)SC1=S)NNC(=O)c1ccc(Cl)cc1,-,-,-,-,-,60
COc1ccc(-n2c(N)c(C(=O)NCc3ccco3)c3nc4ccccc4nc32)cc1,.,-,-,-,-,-
CC1=NN(C(=O)c2ccccc2)C(O)(c2ccc(Br)cc2)C1 (centres undefined),-,54.7,-,-,-,-
COc1ccc(/C=C2/SC(=S)N(NS(=O)(=O)c3ccccc3)C2=O)cc1,.,-,-,-,-,-
CCCC(=O)NC(c1ccc(C)cc1)c1ccc2cccnc2c1O (centres undefined),61,-,-,-,-,-
Cc1ccccc1OCCCN1C(=O)C(=O)c2cccc(C)c21,-,58,-,-,48,-
Cc1ccc(C(=O)NNC(=O)CCCN2C(=O)/C(=C/c3ccccc3Cl)SC2=S)cc1,.,-,-,-,-,66
c1ccc(C(c2nnnn2Cc2ccco2)N2CCN(c3nc4ccccc4s3)CC2)cc1 (centres undefined),.,-,-,-,-,36
CC(=O)Nc1ccc(OS(=O)(=O)c2ccc([N+](=O)[O-])cc2)cc1,-,-,-,-,-,-
Cn1c2ccccc2c2ccc3c(c21)C(=O)C=CC3=O,-,109,.,70,.,-
COc1ccc(CCCc2nnc(SCC(=O)N/N=C\c3ccc(O)c(OC)c3)o2)cc1C,-,-,-,-,-,-
COc1ccc(-c2nc3ccccc3[nH]2)cc1,.,-,-,-,-,-
CC1(C(=O)Nc2cccc(OC(F)(F)F)c2)Cc2c(-c3ccc(C(N)=O)cc3)ccnc2O1 (centres undefined),-,.,.,-,.,-
CC1CC(C)CN(CCCNC(=O)Cn2cccc2C(=O)c2ccccc2)C1 (centres undefined),.,-,-,-,-,-
SMILES,H9c2 TAG inh,CCR6 antagonist,APJ ag,CXCR6 inh,APJ antagonist,EBI2 block
CC(=O)OCCCNc1cc(SCc2ccco2)c2nonc2c1[N+](=O)[O-],.,54.8,-,-,-,-
CC1CCCCC12NC(=O)N(CC(=O)N1CCN(S(=O)(=O)Cc3ccccc3)CC1)C2=O (centres undefined),-,-,-,-,-,-
O=C1/C(=C\c2cccc(O)c2)SC(=S)N1Cc1ccccc1,.,-,-,-,-,-
Cc1c(C(=O)Nc2cccc([N+](=O)[O-])c2)cnn1-c1ccccc1,.,-,-,-,-,-
O=C(Nc1ccc(Oc2c(F)c(F)c(F)c(F)c2F)cc1)OC1CCN2Cc3ccccc3N=C12 (centres undefined),-,-,-,-,-,44
Cc1ccc(OCCCC(=O)NC2CCCCC2)cc1,-,-,-,-,-,-
O=C(CN1CCN(S(=O)(=O)c2ccc(Br)cc2)CC1)Nc1ccc2c(c1)OCO2,-,-,-,62,-,-
CCc1ccc(C(=O)COC(=O)CNC(=O)Cc2ccccc2)cc1,-,-,-,-,-,-
Cc1cc(S(=O)(=O)c2ccc(Cl)cc2)nc(S(=O)(=O)c2ccc(Cl)cc2)c1C#N,-,.,.,75.3,.,-
Cc1ccc(S(=O)(=O)N2CCOCC2)cc1C(=O)OCC(=O)NCCc1ccccc1,-,-,-,-,-,-
COc1ccc(CCNC(=O)c2ccc([N+](=O)[O-])cc2)cc1,-,-,-,-,-,-
SC(COCc1ccccc1)CN1CCN(Cc2ccc3c(c2)OCO3)CC1 (centres undefined),-,63.5,-,-,-,-
COc1ccc(OC)c2sc(N(CCCN(C)C)C(=O)CCS(=O)(=O)c3ccccc3)nc12,-,70.4,-,61.5,-,54.0
COc1c(NC=O)c2c(c([N+](=O)[O-])c1OC)C(=O)OC2,-,-,.,-,.,-
Brc1ccc(N/N=C(/N=Nc2nn[nH]n2)c2ccccc2)cc1,-,52,-,-,-,-
CC1=CC(C)(C)Nc2ccc(OC(=O)CN3C(=O)c4ccccc4C3=O)cc21,51.9,-,-,-,-,-
CCC(C)Sc1ccc(-c2nc3ccc(C)cn3c2NCc2ccccc2)cc1OC (centres undefined),-,-,-,-,-,69.4
COc1ccc(Cn2c(=O)c3[nH]cnc3n(-c3ccccc3C)c2=O)cc1,-,-,-,-,-,-
COc1ccc(-c2ccc(C(=O)Nc3cccc(NS(C)(=O)=O)c3)c3occc23)c(C)c1,-,.,.,-,.,-
CCCC(=O)N1CCN(c2nnc(-c3ccccc3)c3ccccc23)CC1,-,-,-,-,-,-
CCN(CC)c1ccc(/C=C2\C(=O)c3ccc(C(=O)O)cc3C2=O)cc1,-,74.0,.,49.2,.,-
CCN(CC)S(=O)(=O)c1cc(C(=O)Nc2cc(Cl)ccc2N2CCN(C)CC2)ccc1Cl,.,-,-,-,-,-
CCCCCCCCCCCCC/C=C/[C@@H](O)[C@@H](N)CO,-,66.7,-,-,-,-
O=C(NNC(=S)NC(=O)C12CC3CC(CC(C3)C1)C2)c1ccncc1,.,51,-,-,-,-
O=C(CSc1ccc(S(=O)(=O)N2CCCC2)cn1)Nc1ccc([N+](=O)[O-])cc1C(F)(F)F,-,-,.,-,.,-
CC(=O)c1ccc(N=Nc2c(C)[nH]n(-c3ccccc3)c2=O)cc1,-,-,-,40,-,-
Cc1ccc(NC(=O)C(=Cc2ccc(C(=O)O)cc2)C(=O)Nc2ccc(C)cc2C)c(C)c1,56,-,-,-,-,-
COc1ccccc1C1=NOC(COc2ccc3c(C)cc(=O)oc3c2)C1 (centres undefined),59.0,-,-,-,-,-
